Results on 17 compounds are retold here after ChEMBL document CHEMBL3392995, “Erinacerins C-L, isoindolin-1-ones with α-glucosidase inhibitory activity from cultures of the medicinal mushroom Hericium erinaceus” (J Nat Prod, 2015).

Structures are written as SMILES.

Assay [1] is described as follows: Inhibition of baker's yeast alpha-glucosidase using p-nitrophenyl-alpha-D-glucopyranoside as substrate incubated with enzyme for 10 mins prior to substrate challenge for 15 mins by microplate reader analysis. On the set-up: species or system Saccharomyces cerevisiae. The gist of the method: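 Run in 96-well format, read as absorbance at 405 nm. Control used phosphate buffer in place of sample; blank used phosphate buffer in place of α-glucosidase. Inhibition (%) = [(ODcontrol − ODcontrol blank) − (ODtest − ODtest blank)]/(ODcontrol − ODcontrol blank) × 100. Acarbose served as positive control. Means of three independent experiments, each in triplicate.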

Another assay deals with A549. In words: Cytotoxicity against human A549 cells after 72 hrs by MTT assay. Format: functional, cell-based. Conditions: A549, 72 h. The gist of the method:
(§1)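 MTT read-out of cell viability in A549 (human lung adenocarcinoma) and HeLa (cervical cancer) cells. Values are means of three independent experiments, each run in triplicate.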

The test system of the next assay is HeLa. In words: Cytotoxicity against human HeLa cells after 72 hrs by MTT assay. Format: functional, cell-based. The gist of the method:
as §1
On the technique in general: Tetrazolium assays rely on reduction of a dye to a coloured formazan, in cell work by metabolically active cells.

As usually defined, the IC50 is the concentration needed to halve the response being measured. A lower IC50 goes with higher potency. Turning to `CC(C)[C@@H](C(=O)O)N1Cc2ccccc2C1=O`, the results for the IC50 (in assay [1]; in the assay with A549; with HeLa) were over 200 µM, 89.7 µM and over 100 µM, respectively.

In the case of `C/C(=C\Cc1c(O)cc2c(c1O)CN(CCO)C2=O)CC/C=C(\C)C(=O)O`, the IC50 in assay [1] is 24.2 µM; in the assay on A549, over 100 µM; in the assay on HeLa it was over 100 µM.

Regarding `COC(=O)C/C=C(\C)CCc1c(O)cc2c(c1O)CN([C@@H](Cc1ccccc1)C(=O)OC)C2=O`, the IC50 in assay [1] is 19.8 µM; in the assay on A549, over 100 µM; in the assay with HeLa, over 100 µM.

On to `COC(=O)CC/C(C)=C/Cc1c(O)cc2c(c1O)CNC2=O`, for which the IC50 in assay [1] was 145 µM; in the assay on A549, over 100 µM; in the assay on HeLa, over 100 µM.

Regarding `COC(=O)C/C=C(\C)CCc1c(O)cc2c(c1O)CN(CCO)C2=O`, the IC50 in assay [1] is 18.6 µM; in the assay with A549, 96.1 µM; with HeLa, over 100 µM.

For `COC(=O)C/C=C(\C)CCc1c(O)cc2c(c1O)CNC2=O`, the IC50 in assay [1] was 10.3 µM; with A549, over 100 µM; with HeLa it was over 100 µM.

As for `COc1cc2c(c(O)c1C/C=C(\C)CCC=C(C)C)CN(CCc1ccccc1)C2=O`, the IC50 is 5.3 µM in assay [1], 49 µM in the assay on A549 and 40.5 µM in the assay with HeLa.

Regarding `O=C(O)[C@H](Cc1ccccc1)N1Cc2ccccc2C1=O`, the IC50 in assay [1] was over 200 µM; in the assay on A549, over 100 µM; in the assay on HeLa, over 100 µM.

Take `COC(=O)CC/C(C)=C/Cc1c(O)cc2c(c1O)CN([C@@H](Cc1ccccc1)C(=O)OC)C2=O`: the IC50 in assay [1] was 15.5 µM; with A549 it was 89.7 µM; in the assay with HeLa it was over 100 µM.

In the case of `CC[C@H](C)[C@@H](C(=O)O)N1Cc2c(cc(O)c(C/C=C(\C)CC/C=C(\C)C(=O)O)c2O)C1=O`, the IC50 was 39.6 µM in assay [1], over 100 µM in the assay on A549 and over 100 µM in the assay with HeLa.

In turn, `C[C@H]1O[C@H](O[C@H]2[C@H](O)[C@@H](O)[C@@H](O[C@H]3[C@H](O)[C@@H](O)C(O)O[C@@H]3CO)O[C@@H]2CO)[C@H](O)[C@@H](O)[C@@H]1N[C@H]1C=C(CO)[C@@H](O)[C@H](O)[C@H]1O` (some centres undefined) [ACARBOSE] had an IC50 in assay [1] of 383 µM.

Take `O=C(O)[C@@H](Cc1ccccc1)N1Cc2ccccc2C1=O`: the IC50 was over 200 µM in assay [1], over 100 µM in the assay on A549 and over 100 µM in the assay on HeLa.

In the case of `CC(C)[C@H](C(=O)O)N1Cc2ccccc2C1=O`, the IC50 in assay [1] was over 200 µM; in the assay with A549, 41.5 µM; in the assay with HeLa, over 100 µM.

Regarding `C/C(=C\Cc1c(O)cc2c(c1O)CN([C@H](C(=O)O)C(C)C)C2=O)CC/C=C(\C)C(=O)O`, the IC50 is 12.8 µM in assay [1], over 100 µM with A549 and over 100 µM with HeLa.

Consider `CC[C@H](C)[C@@H](C(=O)O)N1Cc2ccccc2C1=O`, for which the 50% inhibitory concentration (IC50) is over 200 µM in assay [1], over 100 µM in the assay on A549 and over 100 µM with HeLa.

Turning to `C/C(=C\Cc1c(O)cc2c(c1O)CNC2=O)CC/C=C(\C)C(=O)O`, the IC50 is over 200 µM in assay [1], over 100 µM with A549 and over 100 µM in the assay on HeLa.

For `COC(=O)CC/C(C)=C/Cc1c(O)cc2c(c1O)CN(CCO)C2=O`, the values for the IC50 (in assay [1]; with A549; in the assay on HeLa) were 97.8 µM, over 100 µM and over 100 µM, respectively.
